Data set [1] in a line: Cytotoxicity against human H7GPL cells at 10 uM measured after 72 hrs by MTS assay. Format: toxicity, cell-based. The procedure, abridged:
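H7GPL-1 cells seeded at 3 × 10³ per well overnight, then exposed to 10 μM compound for 72 h. Medium replaced with MTS/PMS reagent (20:1) and incubated 1.5 h at 37 °C in 5% CO2; absorbance read at 490 nm. Viability expressed relative to control, where 100% means no cytotoxicity.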
Background: Tetrazolium assays rely on reduction of a dye to a coloured formazan, in cell work by metabolically active cells.

Data set [2] deals with T1, Glycine N-methyltransferase (Homo sapiens) (UniProt Q14749).
T1 sequence (whole entry): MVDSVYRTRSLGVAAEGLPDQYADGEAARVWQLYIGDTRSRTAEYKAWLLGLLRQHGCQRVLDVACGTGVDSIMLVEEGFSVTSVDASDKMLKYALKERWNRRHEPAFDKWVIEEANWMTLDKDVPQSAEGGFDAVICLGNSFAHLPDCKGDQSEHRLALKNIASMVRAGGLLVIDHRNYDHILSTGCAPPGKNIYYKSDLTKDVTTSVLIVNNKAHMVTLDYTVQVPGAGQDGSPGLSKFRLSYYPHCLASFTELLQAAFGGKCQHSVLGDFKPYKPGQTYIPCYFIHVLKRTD
Put plainly: Induction of GNMT in human H7GPL cells assessed as fold increase in promoter-driven luciferase reporter expression at 10 uM measured after 24 hrs by luminescence assay relative to control. The settings on record: filed as activator. Format: cell-based. In general terms: A reporter such as luciferase makes a cellular process visible.

Data set [3] concerns the target T1, Glycine N-methyltransferase (Homo sapiens). Kind of data set: Induction of GNMT in human H7GPL cells assessed as fold increase in promoter-driven luciferase reporter expression at 2.5 uM measured after 24 hrs by luminescence assay relative to control. It counts as cell-based. The settings on record: filed as activator. A digest of the protocol:
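H7GPL cells (Huh7 carrying a stable lentiviral GNMT promoter–luciferase reporter, kept in 1 μg/mL puromycin) treated with compound for 24 h, then luciferase measured. Luciferase activity normalised to cell viability and expressed as fold over solvent control; means ± SD, n = 3.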

For data set [4], the system named is Huh-7. Kind of data set: Inhibition of colony formation in human Huh-7 cells after 10 days by crystal violet staining based assay. Format: functional, cell-based. The settings on record: dose 0.6-10 µM, time 10.0 day. A digest of the protocol:
(§1)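 Cells seeded at 1 × 10⁴ per well overnight in six-well plates, then exposed to the specified drug concentrations for 10 days at 37 °C in 5% CO2. Surviving colonies stained with crystal violet and counted; means ± SD, n = 3.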

Data set [5] is described as follows: Toxicity in NOD-SCID mouse assessed as organ morphology at 10 to 25 mg/kg, po treated for 30 days. Conditions: in vivo, 720 h, dose 10-25 mg/kg, time 30 day. Format: organism-based. A digest of the protocol:
(§2)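 Huh7 cells (1 × 10⁶) were injected subcutaneously into the right flank of five- to six-week-old female mice. Once tumours were palpable, mice were randomised and dosed orally every day for 30 days at 10 or 25 mpk, with vehicle and sorafenib (25 mpk) groups alongside. Survival, body weight, liver function tests and organ morphology were monitored during treatment.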

In data set [6] the test system is HepG2. Put plainly: Effect on HDAC2 protein expression in human HepG2 cells at 0.6 to 10 uM incubated for 24 hrs by immunoblot analysis. Format: functional, cell-based. The settings on record: dose 0.6-10 µM. The procedure, abridged:
(§3)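 Huh7 or HepG2 cells exposed to the indicated concentrations for 24 h. Lysates prepared in RIPA buffer with phosphatase inhibitors (10 mM Na3VO4, 1 mM NaF, 5 mM NaPPi) and protease inhibitor cocktail; protein quantified by Bio-Rad assay. HDAC1 and HDAC2 detected by immunoblot, with GAPDH as loading control.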

The test system of data set [7] is HepG2. Put plainly: Inhibition of MYC mRNA expression in human HepG2 cells at 0.6 to 10 uM incubated for 24 hrs by immunoblot analysis. It counts as functional, cell-based. The settings on record: dose 0.6-10 µM, in the assay text read “qRT-PCR analysis” for “immunoblot analysis”. The procedure, abridged:
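Huh7 or HepG2 cells treated with the indicated concentrations for 24 h. Myc mRNA measured by qRT-PCR and expressed as fold over solvent control; means ± SD, n = 3.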
(In general: A western blot detects proteins with antibodies after separation by electrophoresis.)

Data set [8] deals with Huh-7. Put plainly: Antiproliferative activity against human Huh-7 cells assessed as inhibition of cell growth incubated for 72 hrs by Alamar blue assay. It counts as functional, cell-based. The settings on record: dose 0.3-80 µM. A digest of the protocol:
(§4)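 Cells seeded in 96-well plates and exposed to a range of drug concentrations for 72 h; Alamar Blue added for a further 4 h. Viable cells expressed as percentage of solvent-treated control; means ± SD, n = 3. Cells kept in DMEM with 10% FBS, 2 mM L-glutamine, 0.1 mM non-essential amino acids and antibiotics at 37 °C in humidified CO2.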

Data set [9] relates to Huh-7. Put plainly: Reduction in MYC protein expression in tumor of mouse xenografted with human Huh-7 cells at 10 to 25 mg/kg, po treated for 30 days. Format: functional, organism-based. The settings on record: dose 10-25 mg/kg, time 30.0 day. A digest of the protocol:
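Tumors taken from Huh7 xenografted nude mice dosed orally every day at 10 or 25 mpk. Tumor lysates prepared in RIPA buffer containing phosphatase and protease inhibitors. MYC and GNMT detected by immunoblot with β-actin as loading control; n = 6 mice per group.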

Data set [10] deals with Huh-7. Kind of data set: Effect on HDAC1 protein expression in human Huh-7 cells at 0.6 to 10 uM incubated for 24 hrs by immunoblot analysis. It counts as functional, cell-based. Conditions: dose 0.6-10 µM. The procedure, abridged:
as §3

Another data set relates to Hep 3B2. Put plainly: Antiproliferative activity against human Hep3B cells assessed as inhibition of cell growth incubated for 72 hrs by Alamar blue assay. Conditions: dose 0.3-80 µM. Format: functional, cell-based. A digest of the protocol:
as §4

Data set [11] can be described thus: Toxicity in NOD-SCID mouse assessed as survival at 10 to 25 mg/kg, po treated for 30 days. Format: organism-based. Conditions: in vivo, 720 h, dose 10-25 mg/kg, time 30 day. A digest of the protocol: as §2
A short description of data set [12]: Drug uptake in NOD-SCID mouse assessed as compound level in liver tissue at 25 mg/kg, po treated for 30 days. The settings on record: in vivo, 720 h.
Data set [13] in a line: Toxicity in NOD-SCID mouse assessed as liver function at 10 to 25 mg/kg, po treated for 30 days. It counts as organism-based. Conditions: in vivo, 720 h, dose 10-25 mg/kg, time 30 day. The procedure, abridged:
as §2

In data set [14] the test system is HepG2. Kind of data set: Antiproliferative activity against human HepG2 cells assessed as inhibition of cell growth incubated for 72 hrs by Alamar blue assay. It counts as functional, cell-based. The settings on record: dose 0.3-80 µM. The procedure, abridged: as §4
Data set [15] relates to Huh-7. Kind of data set: Effect on HDAC2 protein expression in human Huh-7 cells at 0.6 to 10 uM incubated for 24 hrs by immunoblot analysis. Format: functional, cell-based. The settings on record: dose 0.6-10 µM. A digest of the protocol:
as §3

A short description of data set [16]: Toxicity in NOD-SCID mouse assessed as body weight at 10 to 25 mg/kg, po treated for 30 days. Format: organism-based. Conditions: in vivo, 720 h, dose 10-25 mg/kg, time 30 day. The procedure, abridged:
as §2

For data set [17], the system named is Huh-7. Kind of data set: Increase in p21 expression in human Huh-7 cells at 0.6 to 10 uM incubated for 24 hrs by qRT-PCR analysis. Conditions: dose 0.6-10 µM.
The test system of data set [18] is HepG2. Put plainly: Effect on HDAC1 protein expression in human HepG2 cells at 0.6 to 10 uM incubated for 24 hrs by immunoblot analysis. Format: functional, cell-based. The settings on record: dose 0.6-10 µM. A digest of the protocol:
as §3

In data set [19] the test system is HepG2. Put plainly: Inhibition of colony formation in human HepG2 cells after 10 days by crystal violet staining based assay. It counts as functional, cell-based. The settings on record: dose 0.6-10 µM, time 10.0 day. A digest of the protocol:
as §1

Data set [20] concerns Huh-7. Kind of data set: Antitumor activity against human Huh-7 cells xenografted in mouse tumor model assessed as reduction in tumor volume at 10 to 25 mg/kg, po treated for 30 days. Format: functional, organism-based. The settings on record: dose 10-25 mg/kg, time 30.0 day. A digest of the protocol: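 Huh7 xenografts (1 × 10⁶ cells s.c., right flank) in female Balb/c nude mice aged 5–6 weeks. After tumors became palpable, mice were randomised and dosed orally every day at 10 or 25 mpk, or solvent; sorafenib 25 mpk as comparator. Caliper monitoring of tumor growth over about 4 weeks; mean ± SE, n = 6.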

Active and inactive are the calls of the source. No cut-off for these calls is given here.

For the molecule `c1ccc(-n2ncc3c(N4CCC5(CC4)OCCO5)ncnc32)cc1`, the Activity entry in data set [1] was “Non-Toxic”.
Regarding `C/C(=N\NC(=O)c1ccc(O)cc1O)c1ccccn1`, the fold change (FC) is 1.5 in data set [2] and 4.88 in data set [3].
The like results for `COc1ccccc1C(=O)N/N=C(\C)c1ccccn1` were, in that order, 1.31 and 1.72.
In the same order, the values of `O=C(N/N=C/c1ccccn1)c1cc2ccccc2cc1O` are 1.09 and 1.79.
With `C/C(=N\NC(=O)c1cccnc1N)c1ccccn1`, the inhibition entry in the data set with Huh-7 [4] and in the data set with HepG2 [19] was “Dose-Dependent Effect” throughout. Also, the Activity result is “Non-Toxic” in data set [5]; “Dose-Dependent Effect” in the data set with Huh-7 [8]; “Dose-Dependent Effect” with Hep 3B2; “Non-Toxic” in [11]; “Non-Toxic” in data set [13]; “Dose-Dependent Effect” in the data set on HepG2 [14]. Besides, the Activity entry in data set [16] was “Non-Toxic”. Besides, the outcome with HepG2 [6], in the data set on Huh-7 [10], in the data set with Huh-7 [15] and with HepG2 [18] was inactive. Also, the figures for the fold change (FC) in data set [2] and in data set [3] were 8.26 and 11.1, respectively. In addition, the inhibition result in the data set on HepG2 [7] and in the data set on Huh-7 [20] was “Active” throughout. The result with Huh-7 [9] and with Huh-7 [17] was Active. The Drug uptake entry in data set [12] is reported as “Active”.
For the molecule `O=C(N/N=C/c1cccs1)c1cc2ccccc2cc1O`, the fold change (FC) turned out to be 1.36 in data set [2] and 0.12 in data set [3].
In the same order, the values of `O=C(N/N=C/c1ccco1)c1cc2ccccc2cc1O` are 1.04 and 1.22.
In the same order, the values of `C/C(=N\NC(=O)c1c(O)cccc1O)c1ccccn1` are 11 and 0.61.
The like results for `C/C(=N\NC(=O)c1cc2ccccc2cc1O)c1ccco1` were, in that order, 1.18 and 1.42.
Regarding `C/C(=N\NC(=O)c1ccccc1O)c1ccccn1`, the fold change (FC) came out at 9.79 in data set [2] and 0.38 in data set [3].
As for `C/C(=N\NC(=O)c1cc2ccccc2cc1O)c1cccs1`, the values for the fold change (FC) in data set [2] and in data set [3] were 1.42 and 1.24, respectively.
Regarding `O=C(N/N=C/c1ccc2ccccc2n1)c1cc2ccccc2cc1O`, the fold change (FC) was found to be 1.01 in data set [2] and 1.11 in data set [3].
In the same order, the values of `O=C(NN=C(c1ccccn1)c1ccccn1)c1ccccc1O` are 5.86 and 4.55.
The like results for `C/C(=N\NC(=O)c1ccccc1)c1ccccn1` were, in that order, 6.96 and 0.59.

Values taken from ChEMBL document CHEMBL5226313, “Discovery of an Orally Efficacious MYC Inhibitor for Liver Cancer Using a GNMT-Based High-Throughput Screening System and Structure-Activity Relationship Analysis” (J Med Chem, 2021).
